Published values pooled from the literature.
Each line is one published result; the experiments were not run side by side.
Target: Platelet-derived growth factor receptor beta (PDGFRB, Homo sapiens, UniProt P09619)

FC(F)(F)c1ccc(CNc2ccc(Cc3c[nH]c4ncc(Cl)cc34)cn2)cn1
IC50 (enzyme activity; inhibitor): 8 nM

C=CC(=O)Nc1cccc(CN2C(=O)N(c3c(Cl)c(OC)cc(OC)c3Cl)Cc3cnc(NCCCCN(CC)CC)nc32)c1
Kd (binding; competition with immobilised ligand): 480 nM

Cc1ccc(NC(=O)c2ccc(CN3CCS(=N)(=O)CC3)cc2)cc1Nc1nccc(-c2cccnc2)n1
Kd (binding; competition with immobilised ligand): 19 nM

Cc1cc(Nc2cc3ncccc3c(N[C@@H]3C[C@H]4CC[C@@H](C3)N4CCC#N)n2)n[nH]1
Kd (binding; competition with immobilised ligand): 68 nM

COc1ccc2c(Oc3ccc4c(C(=O)Nc5ccccc5N)cccc4c3)ccnc2c1
IC50 (enzyme activity; inhibitor): 93 nM

Cc1cnc(-c2ccc(-c3ccc(NC(=O)Nc4c(F)cc(F)cc4F)cc3F)c3c2C(=O)NC3)[nH]1
Kd (binding; competition with immobilised ligand): 0.4 nM

Cc1ccc(NC(=O)c2ccc(C)c(C(F)(F)F)c2)cc1C#Cc1nn(C2CCC(O)CC2)c2ncnc(N)c12 (centres unmarked)
IC50 (enzyme activity; inhibitor; radiometric): > 10000 nM

CCN1CCN(Cc2ccc(C(=O)Nc3ccc(C)c(Oc4ccc5c(c4)CC(=O)N5)c3)cc2C(F)(F)F)CC1
IC50 (enzyme activity; inhibitor): > 10000 nM
